In ChEMBL document CHEMBL1649368, “Novel isatinyl thiosemicarbazones derivatives as potential molecule to combat HIV-TB co-infection” (Eur J Med Chem, 2011):
Converted amounts (≈) assume the structure as drawn.

Tests used:
[1] = target: T1, Isocitrate lyase (Mycobacterium tuberculosis) (UniProt P9WKK7); assay: Inhibition of Mycobacterium tuberculosis isocitrate lyase at 100 mM
T1 sequence (whole entry): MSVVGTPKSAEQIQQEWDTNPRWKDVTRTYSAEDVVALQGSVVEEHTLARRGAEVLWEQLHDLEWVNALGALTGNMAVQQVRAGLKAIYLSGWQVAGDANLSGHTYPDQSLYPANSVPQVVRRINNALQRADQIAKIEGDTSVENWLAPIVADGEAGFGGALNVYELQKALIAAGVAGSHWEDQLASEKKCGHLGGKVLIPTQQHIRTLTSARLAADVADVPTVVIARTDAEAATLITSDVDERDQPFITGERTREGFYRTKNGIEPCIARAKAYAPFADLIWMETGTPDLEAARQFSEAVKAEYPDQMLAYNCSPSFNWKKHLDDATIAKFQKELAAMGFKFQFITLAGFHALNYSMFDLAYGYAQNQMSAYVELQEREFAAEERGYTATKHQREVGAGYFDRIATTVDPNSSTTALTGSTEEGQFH
How it was run: (§1)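 Isocitrate lyase activity was measured at 37 °C as glyoxylate-phenylhydrazone formation from isocitrate with phenylhydrazine, MgCl2 and 2-mercaptoethanol in potassium phosphate buffer. After 10 min the mixture was diluted and absorbance read at 324 nm. Test compounds were added from a 10 mM solution; the 3-nitropropionic acid reference came from a 100 mM solution. % inhibition = (control − test)/control × 100.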

[2] = system: Mycobacterium tuberculosis; assay: Antimycobacterial activity against Mycobacterium tuberculosis H37Ra assessed as inhibition of bacterial growth in dormant phase; assay type: functional
How it was run: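 MTB grown in 7H9 with glycerol, OADC and Tween 80 at 37 °C with rolling to OD600 ~0.6, then washed and held in PBS 6 weeks at 37 °C. Starved cells (~1×10^7 in 1 mL PBS) were exposed to compounds in DMSO at various concentrations for 7 days with shaking. After washing, dilutions were plated on antibiotic-free 7H11 and counted after 4 weeks. MIC was complete growth inhibition, in triplicate.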

[3] = system: Mycobacterium tuberculosis; assay: Antimycobacterial activity against Mycobacterium tuberculosis H37Ra by agar dilution method; assay type: functional
How it was run: (§2)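 Log-phase MTB was tested by agar dilution on Middlebrook 7H11 with OADC, following NCCLS guidance. MIC was the lowest concentration giving complete growth inhibition, determined in triplicate.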

[4] = system: Mycobacterium tuberculosis; assay: Antimycobacterial activity against Mycobacterium tuberculosis H37Ra assessed as inhibition of bacterial growth in log phase by agar dilution method; assay type: functional; how it was run: as §2
[5] = Cytotoxicity against human MT4 cells after 5 days by spectrophotometry; assay type: cell-based
How it was run: (§3)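 MT-4 cells were grown in RPMI-1640 DM with 10% heat-inactivated calf serum and gentamicin. HIV-1 IIIB (100 CCID50) or mock infection was run in parallel with compounds in triplicate, at 37 °C and 5% CO2 for 5 days. Viability was read by MTT spectrophotometry. EC50 was the 50% reduction in virus cytopathic effect; CC50 was the 50% loss of mock-infected cell viability.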

[6] = system: Human immunodeficiency virus 1; assay: Antiviral activity against HIV1 3B infected in human MT4 cells assessed as protection against virus-induced cytopathogenicity after 5 days by microtiter plate analysis; assay type: functional, organism-based; details: Human immunodeficiency virus 1, 3B, MT4, 120 h; how it was run: as §3
[7] = target: Human immunodeficiency virus type 1 reverse transcriptase (Human immunodeficiency virus 1, UniProt Q72547); assay: Inhibition of HIV1 reverse transcriptase
How it was run: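 The radiometric reaction used wild-type RT in 50 mM Tris-HCl pH 7.8 with DTT, glutathione, EDTA, KCl, MgCl2, BSA, Triton X-100, poly(rC)·oligo(dG) template/primer and [3H]dGTP. It ran 15 min at 37 °C, was stopped with carrier DNA, pyrophosphate and TCA, and held on ice 30 min.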

[8] = target: T1, Isocitrate lyase (Mycobacterium tuberculosis); assay: Inhibition of Mycobacterium tuberculosis isocitrate lyase […]; how it was run: as §1

| Structure (SMILES) | inhibition [1] | MIC [2] | MIC [3] | MIC [4] | CC50 at 120 h [5] | EC50 [6] | IC50 [7] | inhibition [8] |
| --- | --- | --- | --- | --- | --- | --- | --- | --- |
| O=C(O)CC[N+](=O)[O-] | 66% |  |  |  |  |  |  |  |
| CONC(=S)N/N=C1\C(=O)N(CN2CCN(c3ccc(Cl)cc3)CC2)c2ccc(Cl)cc21 |  | 27.3 µM (≈ 13.5 µg/mL) | 6.34 µM (≈ 3.13 µg/mL) | 6.82 µM (≈ 3.37 µg/mL) | 229 µM | 2.43 µM | 0.25 µM | 6.38% |
| O=C1/C(=N\NC(=S)NO)c2cc(F)ccc2N1CN1CCN(c2ccc(Cl)cc2)CC1 |  |  | 3.37 µM (≈ 1.56 µg/mL) |  | 194 µM | 6.85 µM |  | 18.5% |
| Cc1ccc2c(c1)/C(=N/NC(=S)NO)C(=O)N2CN1CCN(c2ccc(Cl)cc2)CC1 |  |  | 6.82 µM (≈ 3.13 µg/mL) |  | 335 µM | 6.1 µM | 23.4 µM | 11% |
| CONC(=S)N/N=C1\C(=O)N(CN2CCOCC2)c2ccc(F)cc21 |  | 13.5 µM (≈ 4.95 µg/mL) | 4.25 µM (≈ 1.56 µg/mL) | 3.37 µM (≈ 1.24 µg/mL) | 274 µM | 28.9 µM |  | 15.9% |
| CONC(=S)N/N=C1\C(=O)N(CN2CCN(c3ccc(Cl)cc3)CC2)c2ccc(F)cc21 |  | 42.1 µM (≈ 20.1 µg/mL) | 3.27 µM (≈ 1.56 µg/mL) | 0.67 µM (≈ 0.32 µg/mL) | 347 µM | 3.77 µM | 16.7 µM | 28.4% |
| CCN(CC)CN1C(=O)/C(=N\NC(=S)NOC)c2cc(C)ccc21 |  |  | 8.96 µM (≈ 3.13 µg/mL) |  | 573 µM | 53.3 µM |  | 18.9% |
| CONC(=S)N/N=C1\C(=O)N(CN2CCN(c3cc4c(cc3F)c(=O)c(C(=O)O)cn4C3CC3)CC2)c2ccc(C)cc21 |  |  | 0.66 µM (≈ 0.401 µg/mL) |  | 232 µM | 9.22 µM |  | 63.4% |
| CONC(=S)N/N=C1\C(=O)N(CN2CCN(c3ccc(OC)cc3)CC2)c2ccc(C)cc21 |  | 9.74 µM (≈ 4.56 µg/mL) | 6.68 µM (≈ 3.13 µg/mL) | 0.16 µM (≈ 0.075 µg/mL) | 324 µM | 9.82 µM |  | 23.3% |
| CONC(=S)N/N=C1\C(=O)N(CN2CCN(c3ccc(Cl)cc3)CC2)c2ccc(C)cc21 |  | 20.4 µM (≈ 9.64 µg/mL) | 3.3 µM (≈ 1.56 µg/mL) | 0.65 µM (≈ 0.307 µg/mL) | 300 µM | 1.69 µM | 11.5 µM | 9.49% |
| O=C(O)c1cn(C2CC2)c2cc(N3CCN(CN4C(=O)/C(=N\NC(=S)NO)c5cc(F)ccc54)CC3)c(F)cc2c1=O |  | 13.1 µM (≈ 7.82 µg/mL) | 0.33 µM (≈ 0.197 µg/mL) | 3.27 µM (≈ 1.95 µg/mL) | 222 µM | 16.5 µM |  |  |
| CCn1cc(C(=O)O)c(=O)c2cc(F)c(N3CCN(CN4C(=O)/C(=N\NC(=S)NOC)c5cc(Cl)ccc54)CC3)cc21 |  | 19.6 µM (≈ 12.1 µg/mL) | 0.65 µM (≈ 0.4 µg/mL) | 0.63 µM (≈ 0.388 µg/mL) | 193 µM | 19.2 µM |  |  |
